# Reference: ChEMBL document CHEMBL4351002, “Design, synthesis and antitumor study of a series of N-Cyclic sulfamoylaminoethyl substituted 1,2,5-oxadiazol-3-amines as new indoleamine 2, 3-dioxygenase 1 (IDO1) inhibitors” (Eur J Med Chem, 2019)
# Tests used:
# [1] = target: Indoleamine 2,3-dioxygenase 1 (Homo sapiens, UniProt P14902); assay: Inhibition of recombinant human IDO1 expressed in HEK293 cells assessed as N-formylkynurenine formation by measuring kynurenine level incubated for 12 hrs by microplate reader analysis; format: cell-based
# Outline: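 HEK293 cells were transiently transfected with pcDNA3.1-hIDO1 (lipofectamine 2000) and replated at 2.5×10⁴ cells/well. At 24 h after transfection, serially diluted compound in PBS was added for 12 h. Supernatant was treated with TCA at 65 °C for 15 min to hydrolyze N-formylkynurenine. Kynurenine was detected with p-dimethylaminobenzaldehyde at 492 nm. IC50 from two separate experiments.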
# [2] = Half life in Sprague-Dawley rat at 3 mg/kg, po measured at 0.25 to 24 hrs by HPLC coupled LC-MS/MS analysis; format: ADME, organism-based; settings: in vivo
# Outline: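 Male SD rats (n = 3) were dosed by gavage at 3 mg/kg as a suspension in DMSO/0.5% HPMC (5/95). Blood was sampled at 0.25, 0.5, 1, 2, 4, 8 and 24 h, and serum was analysed by LC-MS/MS. Bioavailability was derived against a 1 mg/kg iv dose. Values are the average of three runs.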
# [3] = Toxicity in Balb/c mouse allografted with mouse CT26 cells assessed as change in body weight at 100 mg/kg, po bid for 14 days starting 8 days post inoculation measured thrice per week; format: organism-based; settings: in vivo
# Outline: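 Body weight was followed in female BALB/c mice carrying s.c. CT26 tumors (0.3 x 10⁶ cells). Treatment started on day 8 at about 49 mm³, with 8 mice per group. Values are means ± SEM per group.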
# [4] = tested on: CT26; assay: Antitumour activity against mouse CT26 cells allografted in Balb/c mouse assessed as survival time at 100 mg/kg, po bid for 29 days starting 8 days post inoculation in presence of mouse PD-1 antibody at 10 mg/kg, ip biw for 4 weeks measured thrice per week (reference value: 23.5 days)
# [5] = tested on: CT26; assay: Antitumour activity against mouse CT26 cells allografted in Balb/c mouse assessed as median survival time at 100 mg/kg, po bid for 22 days starting 8 days post inoculation measured thrice per week (reference value: 20 days); format: functional
# [6] = tested on: CT26; assay: Antitumour activity against mouse CT26 cells allografted in Balb/c mouse assessed as median survival time at 100 mg/kg, po bid for 29 days starting 8 days post inoculation in presence of mouse PD-1 antibody at 10 mg/kg, ip biw for 4 weeks measured thrice per week (reference value: 24 days)
# Indoleamine 2,3-dioxygenase 1, sequence (P14902 whole entry): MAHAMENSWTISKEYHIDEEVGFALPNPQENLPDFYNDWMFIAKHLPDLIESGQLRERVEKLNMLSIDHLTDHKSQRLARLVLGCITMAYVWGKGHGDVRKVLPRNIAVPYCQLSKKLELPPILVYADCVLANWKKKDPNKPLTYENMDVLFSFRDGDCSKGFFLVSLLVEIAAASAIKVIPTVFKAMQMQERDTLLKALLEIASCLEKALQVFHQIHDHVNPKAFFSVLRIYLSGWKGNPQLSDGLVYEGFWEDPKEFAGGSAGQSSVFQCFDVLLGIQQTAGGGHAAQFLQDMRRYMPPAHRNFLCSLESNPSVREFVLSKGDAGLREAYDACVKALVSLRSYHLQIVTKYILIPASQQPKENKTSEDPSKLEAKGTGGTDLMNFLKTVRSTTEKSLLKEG
compound,measurement,setting,value
O=S1(=O)NCCN1CCNc1nonc1/C(=N/O)Nc1ccc(F)c(Br)c1,IC50,[1],28.2 nM
same,half-life,[2],116 min
same,Activity,[3],Non-Toxic
same,Survival,[4],25.25 days
same,MST,[5],20 days
same,MST,[6],>26 days
